Assay results published in ChEMBL document CHEMBL1132148, “Synthesis and biological activity of (hydroxymethyl)- and (diethylaminomethyl)benzopsoralens” (J Med Chem, 1999).
The source made the active and inactive calls. The rule behind the calls is not given here.

What was measured:
[1] = The IC50-UVA is the dose of UVA light which in the presence of fixed drug concentration (20 uM) is necessary to induce a 50% inhibition of DNA synthesis by incubation at the ground state by keeping mammalian cells in the dark.; type: functional
Procedure, shortened: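 Ehrlich cells (Lettré strain) at 2 × 10^7 cells·mL-1 in PBS were irradiated with increasing UVA doses in the presence of 20 μM compound, with final DMSO ≤0.5%. Then 10^6 cells were labelled with 40 kBq·mL-1 [3H]thymidine for 30 min at 37 °C. Incorporation is given as % of untreated control, and IC50-UVA is the UVA dose (kJ·m-2) giving 50% inhibition.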

[2] = The IC50-dark is the drug concentration necessary to induce a 50% inhibition of DNA synthesis by incubation at the ground state by keeping mammalian cells in the dark.; type: functional
Procedure, shortened: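 Ehrlich cells (Lettré strain) in PBS received compound at room temperature without irradiation, with final DMSO ≤0.5%. They were then held 30 min at 37 °C in the dark with 40 kBq·mL-1 [3H]thymidine. DNA-incorporated radioactivity is expressed as % of untreated controls, and IC50 is the concentration giving 50% inhibition.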

[3] = The IC50-dark is the drug concentration necessary to induce a 50% inhibition of clonal growth by incubation at the ground state by keeping mammalian cells in the dark.; type: functional
Procedure, shortened: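 HeLa cells seeded at 1.5–2 × 10^5 were exposed after 24 h to compound in serum-containing growth medium for 3 h at 37 °C under 5% CO2, in the dark and without UVA. Controls had 0.5% DMSO. Afterwards 200 cells were replated and grown 7 days, and colonies of ≥50 cells were counted. IC50 is the concentration halving clonal efficiency.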

[4] = The IC50-UVA is the dose of UVA light which in the presence of fixed drug concentration (20 uM) is necessary to induce a 50% inhibition of clonal growth by incubation at the ground state by keeping mammalian cells in the dark; type: functional
Procedure, shortened: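 HeLa cells were grown in F-12 Ham with 5% FCS at 37 °C under 5% CO2, seeded at 1.5–2 × 10^5 and given 20 μM compound after 24 h. Cells had 15 min of dark uptake, then increasing UVA doses. Afterwards 200 cells were replated in 10% FCS medium for 7 days and colonies of ≥50 cells were counted. Clonal efficiency is colonies over cells seeded. IC50-UVA is the UVA dose giving 50% inhibition.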

[5] = organism: Cavia porcellus; assay: Phototoxicity on guinea pig skin was calculated at concentration of 30 uM.cm-2 and UVA light dose 20 kJ.me-2.-- indicates no erythemia.; type: functional, organism-based
Procedure, shortened: (§1)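 Depilated albino guinea pigs (outbred Dunkin-Hartley) received test compounds topically as 4.5 mM methanol solutions and were then exposed to UVA. The read-out was erythema scoring.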

[6] = organism: Cavia porcellus; assay: Phototoxicity on guinea pig skin was calculated at concentration of 4 uM.cm-2 and UVA light dose 5 kJ.me-2.+-- barely erythemia; type: functional, organism-based; procedure, shortened: as §1
[7] = organism: Cavia porcellus; assay: Phototoxicity on guinea pig skin was calculated at concentration of 2 uM.cm-2 and UVA light dose 5 kJ.me-2.-- indicates no erythemia; type: functional, organism-based; procedure, shortened: as §1
[8] = organism: Cavia porcellus; assay: Phototoxicity on guinea pig skin was calculated at concentration of 30 uM.cm-2 and UVA light dose 5 kJ.me-2. ++++ medium erythemia; type: functional, organism-based; conditions: in the assay text read “strong erythema with edema” for “medium erythemia”; procedure, shortened: as §1

| IC50 [1] | IC50 [2] | Compound | IC50 [3] | IC50 [4] | Intensity of erythemia [5] | Intensity of erythemia [6] | Intensity of erythemia [7] | Intensity of erythemia [8] |
| --- | --- | --- | --- | --- | --- | --- | --- | --- |
| 0.97 kJ m**-2 | 3 µM | O=c1ccc2cc3c(oc4ccccc43)c(CO)c2o1 | 6.8 µM | 0.19 kJ m**-2 | no erythemia |  |  |  |
| 16.8 kJ m**-2 | > 30 µM | O=c1oc2cc3oc4ccccc4c3cc2cc1CO | > 30 µM | 1.06 kJ m**-2 | no erythemia |  |  |  |
| 3.59 kJ m**-2 | > 30 µM | COc1c2occc2cc2ccc(=O)oc12 [METHOXSALEN] | > 30 µM | 1.23 kJ m**-2 |  | Partially active | inactive | Active |
| 0.67 kJ m**-2 | 0.94 µM | O=c1cc(CO)c2cc3c(cc2o1)oc1ccccc13 | 3.8 µM | 0.11 kJ m**-2 | no erythemia |  |  |  |
| 9.3 kJ m**-2 | 10.7 µM | CCN(CC)Cc1c2oc(=O)ccc2cc2c1oc1ccccc12 | 10.7 µM | 0.65 kJ m**-2 | no erythemia |  |  |  |
| 8.3 kJ m**-2 | 10.9 µM | O=c1ccc2c(CO)c3c(cc2o1)oc1ccccc13 | 25 µM | 0.23 kJ m**-2 | no erythemia |  |  |  |
| > 30 kJ m**-2 | > 30 µM | CCN(CC)Cc1cc2cc3c(cc2oc1=O)oc1ccccc13 | > 30 µM | > 30 kJ m**-2 | no erythemia |  |  |  |
| > 30 kJ m**-2 | > 30 µM | CCN(CC)Cc1c2ccc(=O)oc2cc2oc3ccccc3c12 | > 30 µM | > 30 kJ m**-2 | no erythemia |  |  |  |
| 2.22 kJ m**-2 | > 30 µM | CCN(CC)Cc1ccc2c(c1)oc1cc3oc(=O)cc(C)c3cc12 | > 30 µM | 1.83 kJ m**-2 | no erythemia |  |  |  |
| 0.48 kJ m**-2 | > 30 µM | Cc1cc(=O)oc2cc3oc4cc(CO)ccc4c3cc12 | > 30 µM | 0.16 kJ m**-2 | no erythemia |  |  |  |
